CHOP inh: blocks CHOP induction under ER stress | inhibition, % at 10 µM | actives 3.8% (n = 220,000) | CHO-K1 CHOP-promoter luciferase, tunicamycin-induced, 15-18 h;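 active = compounds that reduced the stress-induced luciferase reporter signal by more than about 70% of percent inhibition, limit read from the data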
UPR XBP1 act: activators of adaptive arm of unfolded protein response (XBP1); CHO-XBP1 luciferase reporter, IRE1-XBP1 UPR activation, luminescence; percent of tunicamycin response, DMSO as zero; AID 463104; activation, % at 20 µM; actives 0.33% (n = 330,000);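 active = versus positive control, 20 µM dose yields 30% or more activation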
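Material: IRE1-XBP1 luciferase reporter CHO line / Quantity: one thousand reporter cells per well / Buffer or medium: F12 with 10% serum / Compound: 20 µM single concentration, DMSO 1% / Times: 6 h treatment, 37 °C / Detection: Steady-Glo luciferase glow luminescence, 10 min after reagent addition / Benchmarks: tunicamycin high, DMSO low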
V-ATPase pH: yeast V-ATPase proton transport regulation by pHLuorin; S. cerevisiae, pHLuorin cytosolic pH fluorescence; actives 0.37% (n = 350,000); response, % at 10 µM; in the data active = response mostly above about 7.3%, no sharp cut-off; inactive = mostly below about 5.4%; also: actives read high
UPR CHOP act: activators of apoptotic arm of unfolded protein response (CHOP) | CHO-CHOP luciferase reporter, UPR activation, luminescence; percent of tunicamycin response over DMSO baseline | activation, % at 10 µM | actives 0.34% (n = 330,000);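 active = at 10 µM dose, activation of 40% or more, normalized to positive control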
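System: CHO-CHOP luciferase reporter cell line; amount: 500 cells/well; buffer or medium: F12 medium containing 10% fetal bovine serum; incubation: 6 h compound exposure at 37 °C after overnight seeding; measured by: luciferase luminescence after 10 min with Steady-Glo reagent; evaluation: % reporter activation, DMSO baseline versus tunicamycin full activation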
TbMetRS inhib: Trypanosoma brucei MetRS inhibition. purified T. brucei MetRS, ATP depletion, Kinase-Glo luminescence. inhibition, % at 11.9 µM. actives 0.4% (n = 360,000). AID 624268;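 active = inhibition above a per-plate cutoff of the control wells' mean inhibition plus 3 SD, cut at about 5.5% in these data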
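assay system = parasite MetRS enzyme | timing = 15 min preincubation, 2 h reaction, all 25 °C | evaluation = percent inhibition relative to median high and low control wells | medium = HEPES buffer containing pyrophosphatase, BSA, spermine, DTT | compound = single dose, 11.9 µM final nominal, 0.9% final DMSO | detection = Kinase-Glo luminescence, ATP depletion format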
UPR CHOP confirm: apoptotic UPR (CHOP) activation, confirmed. activation, % at 10 µM. CHO-CHOP cells, CHOP-luciferase reporter luminescence; percent of tunicamycin response, DMSO as zero. actives 64% (n = 1,000). shares compounds with UPR CHOP act; in the data active = activation above about 33%
Numbers stand for hits; . = inactive; / = no result shown. The full list was thinned out, with hits kept by preference.

SMILES	CHOP inh	UPR XBP1 act	V-ATPase pH	UPR CHOP act	TbMetRS inhib	UPR CHOP confirm
c1ccc(Oc2nc(-c3ccccn3)nc3ccccc23)cc1	.	.	.	41	.	.
O=C(/C=C\c1ccccc1OC(=O)c1ccccc1F)c1cc2ccccc2o1	.	.	.	55	.	287
N#CC1=C(N)Nc2ncnn2C1c1ccccc1 (stereo not drawn)	.	.	/	.	/	/
Cc1ccc(C)c(OCCC(=O)NNC(=O)c2cc(C)oc2C)c1	/	.	.	.	.	/
CCOc1ccc(Nc2cc(C)nc(-n3nc(C)cc3C)n2)cc1	/	87	.	105	.	.
Cc1ccc(CN2CC(C(=O)N3CCN(c4ccccc4Cl)CC3)CC2=O)cc1 (stereo not drawn)	/	.	.	.	.	/
O=C1/C(=C/c2ccc(N3CCOCC3)o2)SC(=Nc2ccccc2)N1CCc1c[nH]c2ccccc12	.	.	.	110	.	36
Clc1cccc2c1Sc1ccccc1CC2N1CCNCC1 (stereo not drawn)	.	.	.	.	.	/
Cn1nnnc1Sc1ncnc2scc(-c3ccc([N+](=O)[O-])cc3)c12	/	.	.	93	.	105
O=C1C(CSCc2ccccc2)NC(=S)N1c1ccccc1 (stereo not drawn)	.	.	.	52	.	34
Cc1ccc(-n2c(SCC(=O)N(C)C3CCS(=O)(=O)C3)nc3ccccc3c2=O)cc1 (stereo not drawn)	.	.	.	.	.	/
COc1ccc2nc(C)cc(N/N=C/c3cccc(OC)c3O)c2c1	/	.	.	.	.	/
Cc1ccc(Nc2nc(-c3ccc(O)c(O)c3)cs2)nc1	.	.	/	216	/	164
FC(F)(F)c1ccccc1Cc1c(-c2cccc(Cl)c2)nc2c3ccccc3ccn12	/	/	/	/	.	/
COc1cc(/C=C2\COC/C(=C\c3ccc(O)c(OC)c3)C2=O)ccc1O	.	.	.	140	.	112
CCN(CC)S(=O)(=O)c1cc(NC(=O)Cn2ncc(Cl)c(Cl)c2=O)ccc1C	.	.	.	95	.	67
CCCC(=O)c1ccc(N2CCN(C(=O)c3ccccc3)CC2)c(F)c1	.	.	.	.	.	/
CCN(CC)c1nc2ccccc2nc1-n1nc(C)cc1C	.	.	.	.	.	/
COc1ccc(S(=O)(=O)N2CCC[C@H]2C(=O)N2CCC[C@H]2C(=O)NCc2ccc(F)cc2F)cc1C	/	/	/	/	.	/
CC(C)N(C(C)C)S(=O)(=O)c1ccc(N2CCc3ccccc3C2)nc1	/	.	.	64	.	.
Cc1cc(C(=O)CCl)c(C)n1CCc1ccc(F)cc1	.	.	.	179	.	195
Cc1cc(C(=O)Cn2ncc(Cl)c(Cl)c2=O)c(C)n1CC(F)(F)F	.	.	.	96	.	62
CN1CCCN(C(=O)c2cc3c(s2)CCCC3)CC1	/	.	.	.	.	/
O=C(CNC(=S)N(Cc1ccccc1F)C1CCCCC1)NCC1CCCO1 (stereo not drawn)	.	.	.	.	.	/
CC1(C)Cc2c(c(N3CCOCC3)nc3sc(C(=O)Nc4cccc(Cl)c4)c(N)c23)CO1	/	.	.	88	.	.
SMILES	CHOP inh	UPR XBP1 act	V-ATPase pH	UPR CHOP act	TbMetRS inhib	UPR CHOP confirm
Cc1cccc(NC(=O)C(=O)NCC2CCCN2S(=O)(=O)c2cccs2)c1 (stereo not drawn)	/	/	.	/	.	/
O=[N+]([O-])c1ccc(N2CCN(Cc3ccc4c(c3)OCO4)CC2)nc1	/	.	.	.	.	/
O=C1CC(c2ccccc2)CC(O)=C1C=Nc1ccc(Cl)cc1 (stereo not drawn)	83	.	.	43	.	.
COc1ccc(Cn2cc(CN3CC(N(C)C)CS3(=O)=O)nn2)cc1 (stereo not drawn)	/	/	/	/	.	/
CCO[C@@H]1OC(C(=O)NCc2ccccc2)=C[C@H](c2csc3ccccc23)[C@H]1CCCO	.	.	.	.	.	/
Cn1c2ccccc2c2ccc3c(c21)C(=O)C=CC3=O	/	/	.	/	.	/
Cc1cccc(C)c1-n1nnnc1C(c1cc2ccccc2o1)N1CCN(C/C=C/c2ccccc2)CC1 (stereo not drawn)	/	/	/	/	.	/
COc1ccc(Oc2ccccc2C=O)cc1	.	.	.	.	.	/
O=C(OCCc1ccccc1)c1cc(O)c(O)c(O)c1	/	.	.	118	.	.
NS(=O)(=O)c1cccc(NC(=O)CCSc2ccccc2Cl)c1	.	.	.	.	.	/
CN(C(=O)CSc1cc(C(=O)c2nccn2C)c2ccccc2n1)c1ccccc1	.	.	.	95	.	94
COc1cc(/C=C(/C(=O)c2cccs2)c2nc3ccccc3[nH]2)cc(OC)c1O	.	.	.	126	.	161
CC(=O)Nc1cc2c(cc1NC(=O)Cn1nnc(-c3ccc(C)o3)n1)OCCO2	.	.	.	.	.	/
C=CCN=C1S/C(=C\N(C)C)C(=O)N1S(=O)(=O)c1ccc(C)cc1	/	.	.	.	.	/
O=C(Cn1ncc(Cl)c(Cl)c1=O)c1ccc2c(c1)OCCO2	/	.	.	45	.	48
O=C(CCN1C(=O)/C(=C\c2ccccc2F)SC1=S)N1CCCCC1	/	.	.	43	.	37
C=CCOc1ccc(CN(C)C(=O)CNC(=O)c2ccc(-c3ccccc3)cc2)cc1	/	.	.	.	.	/
O=C(NCc1ccccc1)c1cc(C2CCCCN2S(=O)(=O)c2ccccc2)on1 (stereo not drawn)	/	/	/	/	.	/
Cc1ccc(-c2csc3ncnc(Sc4nnc(CN5CCCCCC5=O)o4)c23)cc1	/	.	.	82	.	80
CC(C)c1ccc(/C=C/C(=O)n2nnc3ccccc32)cc1	.	.	.	69	.	.
O=c1nc(Nc2cccc(Cl)c2)oc2cc(Cl)oc(=O)c12	.	.	.	41	.	73
O=C(NCCc1ccccc1)c1coc(=O)c(Br)c1	/	.	.	105	.	73
CCN(CC)c1ccc(C(=O)OCc2cc(=O)oc3cc(O)ccc23)cc1	.	78	.	54	.	.
CCc1ccccc1NC(=O)CN(C)C(=O)Cn1ncc(Cl)c(Cl)c1=O	.	/	.	/	.	/
Cc1cc(N/N=C/c2ccc(F)cc2)nc(-n2nc(C)cc2C)n1	90	.	.	73	.	.
CC(C)[C@@H]1Cc2[nH]c(=O)[nH]c(=O)c2[C@H](C)O1	/	/	/	/	.	/
CCOc1ccccc1OCCOc1ccccc1OC(C)C	.	.	.	.	.	/
O=C(CCl)Nc1c2c(nn1-c1ccccc1)CSC2	/	.	.	70	.	.
COc1ccccc1CNCCCCCCNCCCCCCCCNCCCCCCNCc1ccccc1OC	.	/	/	/	/	/

Screening results from PubChem.
